The source made the active and inactive calls.
Assays:
Paracentrotus lividus [1] = experiment: Antimitotic activity against sea urichin L embryo model assessed as embryo spinning by sea urichin embryo assay; type: functional
Paracentrotus lividus [2] = experiment: Antimitotic activity against sea urichin L embryo model assessed as cleavage alteration after 2.5 to 5.5 hrs of fertilization by sea urichin embryo assay; type: functional
Paracentrotus lividus [3] = experiment: Antimitotic activity against sea urichin L embryo model assessed as full mitotic arrest by sea urichin embryo assay; type: functional
Paracentrotus lividus [4] = experiment: Antimitotic activity against sea urichin L embryo model assessed as inhibition of skeletal spiculae growth by sea urichin embryo assay; type: functional
In short: (§1)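 Hatched free-swimming blastulae (8−9 h postfertilization) exposed to compound and followed to four-arm pluteus (34−36 h). Scored for spicule growth inhibition or arrest at late gastrula. Gametes obtained by intracoelomic 0.5 M KCl; embryos grown in filtered seawater at room temperature with paddle stirring, monolayer up to 2000 embryos/mL. Stocks in DMSO diluted with EtOH, or in water.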

Paracentrotus lividus [5] = experiment: Antimitotic activity against sea urichin L embryo model assessed as death of embryo at hatched blastula stage by sea urichin embryo assay; type: functional
Paracentrotus lividus [6] = experiment: Induction of mitotic spindle defects in sea urichin L embryo model assessed as aberrant mitotic spindles by conventional light microscopy; type: functional, organism-based
In short: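 Eggs exposed 8−15 min postfertilization, incubated at 21 °C. Mitotic apparatus examined by light microscopy at 1 h (first cleavage anaphase) and 2.5 h postfertilization, scored for aberrant, multipolar or absent spindles.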

Paracentrotus lividus [7] = experiment: Induction of mitotic spindle defects in sea urichin L embryo model assessed as formation of aberrant mitotic spindles at 2 uM by conventional light microscopy
Paracentrotus lividus [8] = experiment: Induction of mitotic spindle defects in sea urichin L embryo model assessed as complete blocked of spindle assembly at 50 nM by conventional light microscopy
Paracentrotus lividus [9] = experiment: Antimitotic activity against sea urichin L embryo model assessed as late gastrula stage by sea urichin embryo assay; type: functional; in short: as §1
[10] = Cytotoxicity against human NUGC3 cells by MTT assay; type: functional; conditions: NUGC-3, read-out: LD50 (the source's name)
BALL-1 = experiment: Cytotoxicity against human BALL-1 cells by MTT assay; type: functional; conditions: read-out: LD50 (the source's name)
Paracentrotus lividus [11] = experiment: Toxicity in sea urichin L embryo assessed as development up to 4 uM; type: organism-based; conditions: in vivo
In short: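 Fertilized eggs exposed 8−15 min postfertilization to 2-fold decreasing concentrations, with cleavage alteration or arrest scored at 2.5−5.5 h. Effective threshold concentration defined as the lowest giving 100% cleavage alteration and embryo death before hatching, with no effect at 2-fold lower. Final DMSO ≤0.05% and EtOH ≤1%. Run in duplicate.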

MOLT-4 = experiment: Cytotoxicity against human MOLT4 cells by MTT assay; type: functional; conditions: read-out: LD50 (the source's name)
HL-60 = experiment: Cytotoxicity against human HL60 cells by MTT assay; type: functional, cell-based

SMILES	EC (Paracentrotus lividus [1]) [µM]	EC (Paracentrotus lividus [2]) [µM]	EC (Paracentrotus lividus [3]) [µM]	EC (Paracentrotus lividus [4]) [µM]	EC (Paracentrotus lividus [5]) [µM]	Activity (Paracentrotus lividus [6])	Activity (Paracentrotus lividus [7])	Activity (Paracentrotus lividus [8])	EC (Paracentrotus lividus [9]) [µM]	CC50 [10] [µM]	CC50 (BALL-1) [µM]	Activity (Paracentrotus lividus [11])	CC50 (MOLT-4) [µM]	IC50 (HL-60) [µM]
CC[N+](CC)(CC)CCOCCOCCOCCOC(=O)[C@]1(C)CCC[C@@]2(C)[C@@H]3CC[C@@]4(C)C[C@]3(CC[C@@H]21)CC4=O.[Br-]	>100	>100	>100	100	–	–	–	–	–	–	–	–	–	–
C[C@@]12CC[C@@H]3[C@@](CC[C@H]4[C@@]3(C)CCC[C@@]4(C)C(=O)OCCC[P+](c3ccccc3)(c3ccccc3)c3ccccc3)(CC1=O)C2.[Br-]	>4	2	>4	–	4	Active	–	–	–	–	–	–	–	–
C[C@@]12CC[C@@H]3[C@@](CC[C@H]4[C@@]3(C)CCC[C@@]4(C)C(=O)OCCCCCC[P+](c3ccccc3)(c3ccccc3)c3ccccc3)(CC1=O)C2.[Br-]	>4	2	>4	–	1	Active	Active	–	–	–	–	–	–	–
CC[N+](CC)(CC)CCOCCOCCOC(=O)[C@]1(C)CCC[C@@]2(C)[C@@H]3CC[C@@]4(C)C[C@]3(CC[C@@H]21)CC4=O.[Br-]	>100	>100	>100	40	–	–	–	–	–	–	–	–	–	–
C[C@@]12CC[C@@H]3[C@@](CC[C@H]4[C@@]3(C)CCC[C@@]4(C)C(=O)OCCOCCOCC[P+](c3ccccc3)(c3ccccc3)c3ccccc3)(CC1=O)C2.[Br-]	>10	1	2	–	–	Active	–	–	–	–	–	–	–	–
COC(=O)Nc1nc2cc(C(=O)c3cccs3)ccc2[nH]1 [NOCODAZOLE]	0.1	0.005	0.1	–	>0.5	–	–	Active	0.02	–	–	–	–	–
C[C@@]12CC[C@@H]3[C@@](CC[C@H]4[C@@]3(C)CCC[C@@]4(C)C(=O)OCCCCCCCC[P+](c3ccccc3)(c3ccccc3)c3ccccc3)(CC1=O)C2.[Br-]	>4	2	>4	–	0.5	Active	–	–	–	–	–	–	–	–
C[C@@]12CC[C@@H]3[C@@](CC[C@H]4[C@@]3(C)CCC[C@@]4(C)C(=O)OCCOCCOCCOCCOCC[P+](c3ccccc3)(c3ccccc3)c3ccccc3)(CC1=O)C2.[Br-]	>10	1	4	–	–	Active	–	–	–	–	–	–	–	–
C[C@@]12CC[C@@H]3[C@@](CC[C@H]4[C@@]3(C)CCC[C@@]4(C)C(=O)OCCOCCOCCOCC[P+](c3ccccc3)(c3ccccc3)c3ccccc3)(CC1=O)C2.[Br-]	>10	1	2	–	–	Active	–	–	–	–	–	–	–	–
CC(=O)O[C@H]1C(=O)[C@@]2(C)[C@H]([C@H](OC(=O)c3ccccc3)[C@]3(O)C[C@H](OC(=O)[C@H](O)[C@@H](NC(=O)c4ccccc4)c4ccccc4)C(C)=C1C3(C)C)[C@]1(OC(C)=O)CO[C@@H]1C[C@@H]2O [PACLITAXEL]	>10	0.5	>10	–	2	–	–	–	–	–	–	–	–	–
COc1cc([C@@H]2c3cc4c(cc3[C@@H](O[C@@H]3O[C@@H]5CO[C@@H](C)O[C@H]5[C@H](O)[C@H]3O)[C@H]3COC(=O)[C@H]23)OCO4)cc(OC)c1O [ETOPOSIDE]	>68	0.5	>68	4	40	–	–	–	–	–	–	–	–	–
C[C@@]12CC[C@@H]3[C@@](CC[C@H]4[C@@]3(C)CCC[C@@]4(C)C(=O)O)(CC1=O)C2 [ISOSTEVIOL]	>4	>4	>4	–	–	–	–	–	–	167	87	Non-toxic	84	75

Reference: ChEMBL document CHEMBL3585256, “Triphenylphosphonium Cations of the Diterpenoid Isosteviol: Synthesis and Antimitotic Activity in a Sea Urchin Embryo Model” (J Nat Prod, 2015)
